Measurements as given in ChEMBL document CHEMBL1125646, “Potential antipsychotic agents. 9. Synthesis and stereoselective dopamine D-2 receptor blockade of a potent class of substituted (R)-N-[(1-benzyl-2-pyrrolidinyl)methyl]benzamides. Relations to other side chain congeners” (J Med Chem, 1991).
Values belong to the molecule of their own block, whether it stands above or below them.

Columns and labels:
D(2) dopamine receptor [1] = target: T1, D(2) dopamine receptor (Rattus norvegicus, UniProt P61169); assay: Inhibition of [3H]spiperone binding to rat striatal dopamine receptor D2 was determined in vitro
T1 sequence (P61169 whole entry): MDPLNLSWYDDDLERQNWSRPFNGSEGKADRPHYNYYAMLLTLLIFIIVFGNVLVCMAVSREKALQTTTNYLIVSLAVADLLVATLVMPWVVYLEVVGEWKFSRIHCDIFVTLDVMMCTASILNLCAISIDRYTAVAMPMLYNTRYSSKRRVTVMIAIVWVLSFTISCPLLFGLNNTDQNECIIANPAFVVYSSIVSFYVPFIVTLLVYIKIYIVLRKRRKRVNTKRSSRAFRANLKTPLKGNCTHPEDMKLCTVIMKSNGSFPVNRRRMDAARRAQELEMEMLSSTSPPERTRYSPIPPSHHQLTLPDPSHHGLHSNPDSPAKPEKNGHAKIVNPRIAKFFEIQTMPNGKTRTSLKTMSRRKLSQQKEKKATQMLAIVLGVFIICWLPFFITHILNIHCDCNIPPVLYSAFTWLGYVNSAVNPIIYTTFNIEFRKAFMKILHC
Method in brief: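 Rat striatal membranes in 0.05 M Tris-HCl pH 7.6 with 0.1% ascorbic acid and salts, at 5 mg wet weight/mL. Incubated with [3H]spiperone at 37 °C for 10 min. Nonspecific binding defined with 1 μM (+)-butaclamol. Bound ligand separated by glass-fibre filtration and counted by liquid scintillation. IC50 by log-logit regression.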

D(2) dopamine receptor [2] = target: T1, D(2) dopamine receptor; assay: Inhibition of [3H]raclopride binding to rat striatal dopamine receptor D2
Method in brief: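 Rat striatal membranes were homogenised in 0.05 M Tris-HCl pH 7.6, washed by centrifugation, then resuspended with 0.1% ascorbic acid and salts at 5 mg original wet weight/mL. Nonspecific binding was set with 1 μM (+)-butaclamol. Filtration on glass-fibre filters, scintillation counting. Ki by nonlinear regression (LIGAND), Cheng–Prusoff, all experiments pooled.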

Rattus norvegicus [3] = assay: Block of apomorphine-induced response measured as hyperactivity injected ip 60 min prior to apomorphine hydrochloride(1 mg/kg, sc); type: functional
Method in brief: (§1)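 Male Sprague-Dawley rats (270–325 g). Compounds in saline or acetic acid/water given ip (5 ml/kg) 60 min before apomorphine HCl 1 mg/kg sc into neck. […] At least six dose levels, 6–8 rats each. ED50 by regression with Fieller's theorem 95% confidence limits.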

Rattus norvegicus [4] = assay: Block of apomorphine-induced response measured as hypothermia injected ip 30 min prior to apomorphine hydrochloride(1 mg/kg, sc); type: functional
Method in brief: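 Male Sprague-Dawley rats (200–250 g) housed at 21 ± 0.5 °C, groups of n = 6, given saline or compound ip 30 min before apomorphine HCl 1 mg/kg sc. Rectal core temperature taken before dosing, before apomorphine and 15 min after it. Changes are percent of control mean.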

Rattus norvegicus [5] = assay: Block of apomorphine-induced response measured as stereotypies injected ip 60 min prior to apomorphine hydrochloride(1 mg/kg, sc); type: functional; method in brief: as §1
Rattus norvegicus [6] = species on record: Rattus norvegicus; assay: The catalepsy was measured in rat by using bar test; type: functional
Method in brief: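 Horizontal bar 7 cm high, 1.5 cm diameter. Rat forepaws placed over it at 20, 40, 60, 90, 120 and 240 min after ip dosing. Descent latency timed, 60 s cutoff. Cataleptic = mean over 15 s from the three longest latencies. Saline controls included.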

[7] = Rattus norvegicus, read-out: ED50

Compound: COc1cc(Br)cc(C(=O)NC[C@@H]2CCCN2Cc2ccc(F)cc2)c1OC
- IC50 (D(2) dopamine receptor [1]): 126 nM

Compound: COc1cc(Br)c(OC)c(C(=O)NC[C@H]2CCCN2Cc2ccccc2)c1OC
- IC50 (D(2) dopamine receptor [1]): 1860 nM

Compound: CCN1CCC[C@H]1CNC(=O)c1c(OC)c(Cl)cc(Cl)c1OC
- IC50 (D(2) dopamine receptor [1]): > 10000 nM

Compound: COc1c(Cl)cc(Cl)c(OC)c1C(=O)NC1CCN(Cc2ccccc2)CC1
- IC50 (D(2) dopamine receptor [1]): 3450 nM

Compound: COc1cc(Br)c(OC)c(C(=O)NC[C@H]2CCCN2Cc2ccc(F)cc2)c1O
- IC50 (D(2) dopamine receptor [1]): 124 nM

Compound: COc1c(Cl)cc(Cl)c(OC)c1C(=O)NC[C@H]1CCCN1Cc1ccc(F)cc1
- IC50 (D(2) dopamine receptor [1]): 2380 nM

Compound: CCN1CCC[C@H]1CNC(=O)c1c(OC)ccc(Br)c1O
- ED50 (Rattus norvegicus [4]): 0.6 µmol/kg
- ED50 (Rattus norvegicus [6]): 1 µmol/kg

Compound: CCN1CCC[C@H]1CNC(=O)c1cc(Br)cc(OC)c1OC
- Ki (D(2) dopamine receptor [2]): 0.018 nM
- ED50 (Rattus norvegicus [4]): 0.005 µmol/kg
- ED50 (Rattus norvegicus [6]): 0.39 µmol/kg

Compound: CCN1CCC[C@H]1CNC(=O)c1cccc(OC)c1OC
- IC50 (D(2) dopamine receptor [1]): 52 nM

Compound: COc1cc(Br)c(OC)c(C(=O)NC[C@H]2CCCN2Cc2ccc(F)cc2)c1OC
- IC50 (D(2) dopamine receptor [1]): 2210 nM

Compound: COc1cc(Br)c(O)c(C(=O)NC[C@H]2CCCN2Cc2ccc(F)cc2)c1OC
- Ki (D(2) dopamine receptor [2]): 0.19 nM
- ED50 (Rattus norvegicus [3]; [7]): 1.5 µmol/kg
- ED50 (Rattus norvegicus [4]): 1.3 µmol/kg
- ED50 (Rattus norvegicus [5]; [7]): 2.4 µmol/kg
- ED50 (Rattus norvegicus [6]): 13 µmol/kg

Compound: CCN1CCC[C@H]1CNC(=O)c1c(O)c(Br)cc(OC)c1OC
- ED50 (Rattus norvegicus [6]): 0.13 µmol/kg

Compound: COc1ccc(Br)c(O)c1C(=O)NCC1CCCN1Cc1ccccc1 (single isomer, unassigned)
- IC50 (D(2) dopamine receptor [1]): 2680 nM
- ED50 (Rattus norvegicus [3]): >80 µM/kg
- ED50 (Rattus norvegicus [5]): >80 µM/kg

Compound: CCN1CCC[C@H]1CNC(=O)c1c(O)c(Cl)cc(Cl)c1OC [RACLOPRIDE]
- ED50 (Rattus norvegicus [6]): 10 µmol/kg

Further lines, with some results ahead:

- IC50 (D(2) dopamine receptor [1]): 6.3 nM
Compound: COc1cccc(C(=O)NC2CCN(Cc3ccccc3)CC2)c1OC

- IC50 (D(2) dopamine receptor [1]): 29 nM
Compound: CCc1cc(Cl)c(OC)c(C(=O)NC[C@H]2CCCN2Cc2ccc(F)cc2)c1O

- IC50 (D(2) dopamine receptor [1]): 0.36 nM
Compound: COc1cc(Br)c(O)c(C(=O)NC2CCN(Cc3ccccc3)CC2)c1OC

- IC50 (D(2) dopamine receptor [1]): 9.4 nM
Compound: CCc1cc(Cl)c(OC)c(C(=O)NC2CCN(Cc3ccccc3)CC2)c1O

- IC50 (D(2) dopamine receptor [1]): 21 nM
Compound: COc1c(Cl)cc(Cl)c(O)c1C(=O)NC[C@H]1CCCN1Cc1ccc(F)cc1

- IC50 (D(2) dopamine receptor [1]): 41 nM
Compound: COc1ccc(Br)c(O)c1C(=O)NC1CCN(Cc2ccccc2)CC1

- IC50 (D(2) dopamine receptor [1]): 28 nM
- Ki (D(2) dopamine receptor [2]): 0.43 nM
Compound: COc1ccc(Br)c(O)c1C(=O)NC[C@H]1CCCN1Cc1ccc(F)cc1
- ED50 (Rattus norvegicus [3]; [7]): 2 µmol/kg
- ED50 (Rattus norvegicus [4]): 1.7 µmol/kg
- ED50 (Rattus norvegicus [5]; [7]): 13.2 µmol/kg
- ED50 (Rattus norvegicus [6]): 27 µmol/kg

- IC50 (D(2) dopamine receptor [1]): 21 nM
Compound: COc1cccc(C(=O)NC[C@H]2CCCN2Cc2ccccc2)c1OC

- IC50 (D(2) dopamine receptor [1]): 1.4 nM
- Ki (D(2) dopamine receptor [2]): 0.024 nM
Compound: COc1cc(Br)cc(C(=O)NC[C@H]2CCCN2Cc2ccccc2)c1OC
- ED50 (Rattus norvegicus [3]; [7]): 1.2 µmol/kg
- ED50 (Rattus norvegicus [5]; [7]): 1.4 µmol/kg

- IC50 (D(2) dopamine receptor [1]): 0.65 nM
Compound: COc1cc(Br)cc(C(=O)NC[C@H]2CCCN2Cc2ccc(F)cc2)c1OC

- IC50 (D(2) dopamine receptor [1]): 18 nM
- Ki (D(2) dopamine receptor [2]): 0.8 nM
Compound: COc1ccc(Br)c(O)c1C(=O)NC[C@H]1CCCN1Cc1ccccc1
- ED50 (Rattus norvegicus [3]): 5.6 µM/kg
- ED50 (Rattus norvegicus [5]): 18.6 µM/kg

- IC50 (D(2) dopamine receptor [1]): 5.4 nM
Compound: COc1c(Cl)cc(Cl)c(O)c1C(=O)NC1CCN(Cc2ccccc2)CC1

- IC50 (D(2) dopamine receptor [1]): 36 nM
Compound: COc1ccc(Br)c(O)c1C(=O)NCC1CCCN1Cc1ccccc1 (racemic)
